Compounds with a hit are over-represented: about 3% of the library has one in this group of screens.
NR3A LBD binder – modulators (binders) of human NR3A ligand-binding domain; AID 1259313; 2.5% of 340,000 active; NR3A LBD differential scanning fluorimetry, Tm shift; 0% = protein alone, 100% = glycine-bound protein; Tm shift relative to glycine control, % at 25 µM;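 active = melting temperature shift of at least 10% of the positive control shift, at one fixed dose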
aDG glyco up – alpha-DG glycosylation activation. activation, % at 10 µM. 0.22% of 360,000 active. Pro5-aDG cells, alpha-DG glycosylation AlphaScreen (IIH6); 0% Pro5, 100% B10-LARGE cell signal;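 active = activation of at least 8% versus controls, or a plate z-score of at least 8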;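 also: Pro5 are CHO cells carrying HIG-tagged alpha-DG that lacks glycosylation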
JMJD2C inh – human JMJD2C demethylase inhibition; Q9H3R0; GST-JMJD2C(1-420) H3K9me3 demethylation, DELFIA europium; inhibition, % at 2.35 µM; 0.069% of 330,000 active; AID 2099;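 active = more than half of a compound's replicate wells show inhibition beyond 50%, single wells judged on their own value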;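 also: signal counts dimethyl H3K9 product captured on neutravidin plate; 0% = median of DMSO wells and 100% = 0.3 times that DMSO median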
Lipid droplet – hepatic lipid droplet formation modulation; 0.4% of 240,000 active; AID 1656; inhibition, % at 6.5 µM; AML12 mouse hepatocytes, oleate lipid droplets, BODIPY imaging;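 active = lipid droplet intensity inhibited by at least 50%, with more than 500 cells counted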
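Test system: AML12 mouse liver cells; schedule: overnight exposure; technique: high-content imaging of BODIPY-stained droplets and DAPI nuclei; read-out: % inhibition of corrected integrated BODIPY droplet signal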
NPR1 activator – GC-A (human) enzyme activation; activation, % at 10 µM; P16066; 0.14% of 370,000 active; HEK293 GC-A cells, cGMP TR-FRET, EC30 ANP; 0% at EC30 ANP, 100% saturating ANP; AID 1671463; in the data active = activation above about 40%
NPR2 activator – GC-B (human) receptor activation. P20594. HEK293-GC-B cells, CNP EC30, cGMP TR-FRET; 0% at EC30 CNP, 100% saturating CNP. activation, % at 10 µM. 0.11% of 370,000 active;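 active = activation at 10 µM reaching about 35% in either raw or pattern-adjusted values, limit read from the data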
Active calls of the source: *; / = not tested or not shown.

SMILES	NR3A LBD binder	aDG glyco up	JMJD2C inh	Lipid droplet	NPR1 activator	NPR2 activator
O=C(CSc1ccccc1)N1CCC(Oc2cccnc2)CC1	/	/	/	/	0	-3
CCOc1ccccc1N1CCN(S(=O)(=O)c2cc(C)ccc2OC)CC1	37*	0	2	-16	-5	-4
NC(N)=NS(=O)(=O)c1ccc(N/C=C/C(=O)c2ccc(Cl)c(Cl)c2)cc1	13*	0	2	10	6	-4
COc1ccc(-c2csc(Nc3ccccc3)n2)cc1	8	2	-17	18	20	-10
COC(=O)CCC1NC(=O)C(Cc2c[nH]c3ccccc23)NC(=O)C2CC(=O)OC(C)C(NC(=O)C(C)NC(=O)C3CCCN3C(=O)C3CCCN3C(=O)C(C)NC(C)=O)C(=O)NC(CC(C)C)C(=O)NC(CCCCNC(=O)CCC(C(=O)NC(Cc3ccc(O)cc3)C(=O)O)NC1=O)C(=O)NC(Cc1c[nH]c3ccccc13)C(=O)N1CCCC1C(=O)NC(CO)C(=O)N2 (stereo unspecified)	/	/	/	/	1	-2
COc1ccc(S[C@]2(C(=O)N(C)C)CC(=O)N(c3ccccc3)[C@@H]2c2ccc(OC)cc2)cc1	/	/	/	/	-11	-14
Cc1ccc(C(=O)NC2CCCCN(Cc3cccc(Cl)c3)C2=O)c(C)c1 (stereo unspecified)	/	/	/	/	3	-8
CCCCCCCCN1C(=O)[C@H](CC(=O)NCC2CCCCC2)C[C@@]2(C(=O)OC)CCCCC=C12	/	0	/	/	-8	2
CCCCNS(=O)(=O)/C=C/c1ccccc1CNC(=O)OC(C)(C)C	/	/	/	/	0	-6
Cc1cccc(OCC(=O)NC(=S)Nc2ccccc2N2CCOCC2)c1C	16*	0	-17	1	-6	-10
COCCCNC(=O)c1cc(Cc2ccccc2)sc1N	/	1	/	/	5	-1
O=S(=O)(c1ccc(F)cc1)N1CCn2c(nc3ccccc32)C1	14*	0	-4	/	-4	-5
CC1=C2NC(N)=[N+](CC3CC3)C(Cc3ccccc3)[C@@H]2n2c(=O)n(-c3ccccc3)c(=O)n2C1 (stereo partly specified)	/	/	/	/	-28	-26
Cc1ccccc1NS(=O)(=O)c1cc(C(=O)Nc2cccc([N+](=O)[O-])c2)ccc1C	24*	1	1	-2	-5	2
COc1ccc(-c2nc(-c3ccc(NC(=O)c4ccc(Br)o4)cc3)no2)cc1OC	26*	0	-2	/	2	-7
CC(=O)c1ccc(NC(=O)c2ccc(C)c(S(=O)(=O)N3CCOCC3)c2)cc1	0	0	4	-2	7	3
CSc1nc(N)nc(SCC(=O)OC(C)C)c1C#N	-2	0	2	/	-21	-19
COCCn1c(SCC(=O)Nc2cc(C)on2)nc2c([nH]c3ccccc32)c1=O	/	0	/	/	50*	-2
COc1ccc2ccccc2c1C=Nn1c(-c2cc(-c3ccccc3)n[nH]2)n[nH]c1=S	/	/	/	/	-1	-20
CC(=O)NCCSc1ccc(S(=O)(=O)N2CCCC2)cn1	1	0	-6	/	3	4
CS(=O)(=O)N(CC(=O)Nc1ccc(CC#N)cc1)c1ccc(C23CC4CC(CC(C4)C2)C3)cc1	26*	2	-2	2	-9	1
CN(CCc1ccccn1)C1CC(=O)N(c2ccc(Cl)cc2)C1=O (stereo unspecified)	14*	1	5	-12	/	/
CCOc1cc(S(=O)(=O)N2CCN(CC)CC2)ccc1Cl	-6	0	2	6	4	3
O=S(=O)(CC1NCc2cc(F)ccc21)NCCc1ccccc1 (stereo unspecified)	/	/	/	/	3	-3
COC(=O)N1Cc2ccnnc2CC1c1ccccc1-c1ccc(F)cc1 (stereo unspecified)	/	/	/	/	0	-1
SMILES	NR3A LBD binder	aDG glyco up	JMJD2C inh	Lipid droplet	NPR1 activator	NPR2 activator
N[C@H]1CC[C@@H]2SC[C@@H](C(=O)O)N2C1=O	/	/	/	/	0	2
Cc1nnc(N/N=C/c2cc(C)n(-c3ccc(F)cc3)c2C)n1N	12*	1	4	5	-13	-3
O=C(COC(=O)c1ccc(Cl)c(S(=O)(=O)N2CCN(c3ccc(F)cc3)CC2)c1)Nc1cccc(Cl)c1	25*	0	-1	0	-4	-2
O=C(Nc1ccc(S(=O)(=O)N2CCOCC2)cc1)c1cc(-c2ccccc2O)n[nH]1	27*	0	-1	-21	-4	-2
COc1ccc(NC(=O)COC(=O)CCCOc2ccc(Cl)cc2Cl)cc1	27*	0	12	11	15	0
COc1ccccc1NS(=O)(=O)c1ccc(N/N=C/c2ccccc2OCC(=O)O)c([N+](=O)[O-])c1	4	0	4	-2	0	-3
COC(=O)[C@@H]1C[C@@]2(c3ccccc3)c3ccccc3N(S(=O)(=O)c3ccccc3)[C@H]2N1C(=O)CNC/C=C(\C)CCC=C(C)C	/	/	/	/	-8	-4
COc1cc(NC(=O)c2ccc([N+](=O)[O-])o2)ccc1NC(=O)c1cccs1	24*	1	-5	12	0	-12
COc1ccc(CNC2CCC23CCC(c2ccccc2)CC3)cc1OC (stereo unspecified)	/	/	/	/	-6	-6
O=C(Nc1nccs1)c1ccc(-c2ccc(Cl)cc2)o1	20*	0	9	2	6	5
CC(=O)Nc1ccc2cc3ccc(NC(C)=O)cc3nc2c1	10*	0	-25	/	-7	-15
COc1ccccc1CN(C)C[C@@H]1OCc2cnnn2CCCC(=O)N([C@H](C)CO)C[C@H]1C	/	0	/	/	-1	-5
CC(=O)c1ccc(OCC(=O)Nc2ccccc2N2CCCC2)cc1	2	0	-12	-5	-1	-8
COc1ccc(Cn2cc(CN3CC=CS3(=O)=O)nn2)cc1	/	/	/	/	1	4
CC(C)n1cc(CN2CCC(C(=O)Nc3cccc(-c4cccc(Cl)c4)c3)CC2)cn1	-3	8.6*	-7	-29	-2	-2
CCOCCCNC(=O)C1CCN(C(=O)Nc2ccc(C)cc2)CC1	0	0	8	/	-1	-1
N#CCn1cc(/C=N/NC(=O)c2cc3c(ccc4ccccc43)o2)c2ccccc21	25*	0	16	14	7	-8
CN/C=C1\C(=O)C(C)(C)Oc2ccc3ccc(=O)oc3c21	0	0	-3	13	-1	-1
O=C(N/N=C/c1ccc(C(F)(F)F)cc1)c1ccc(O)cc1	12*	1	5	11	-3	-8
O=C(CSc1nc2ccc(NC(=O)CSc3nnnn3Cc3ccccc3)cc2s1)Nc1ccccc1	17*	0	-2	-3	0	-3
COc1cc2c(cc1NC(=O)c1ccc3c(c1)OCO3)oc1ccccc12	26*	0	1	-5	-1	-1
COc1ccc(NC(=O)c2cc(-c3sc(NC(=O)c4ccccc4)nc3C)n(Cc3ccccc3)n2)cc1	/	0	/	/	1	0
Cc1ccc(-n2c(N)c(C(=O)Nc3c(C)n(C)n(-c4ccccc4)c3=O)c3nc4ccccc4nc32)cc1C	/	/	-7	70*	/	/
CCOC(=O)C1=C[C@@H](c2ccccc2)N(S(=O)(=O)c2ccc(C)cc2)[C@H]1c1ccc(F)cc1	/	0	/	/	-4	-4
